Data: ChEMBL document CHEMBL1177722, “Computer-aided identification of Trypanosoma brucei uridine diphosphate galactose 4'-epimerase inhibitors: toward the development of novel therapies for African sleeping sickness” (J Med Chem, 2010)
pEC50, pIC50: −log10 of the molar value.

How the values were obtained:
[1] = biological target: T1, UDP-galactose 4-epimerase (Trypanosoma brucei, UniProt Q8T8E9); test: Inhibition of hexahistidine-tagged Trypanosoma brucei UDP-galactose-4'epimerase expressed in Escherichia coli
T1 sequence (Q8T8E9 whole entry): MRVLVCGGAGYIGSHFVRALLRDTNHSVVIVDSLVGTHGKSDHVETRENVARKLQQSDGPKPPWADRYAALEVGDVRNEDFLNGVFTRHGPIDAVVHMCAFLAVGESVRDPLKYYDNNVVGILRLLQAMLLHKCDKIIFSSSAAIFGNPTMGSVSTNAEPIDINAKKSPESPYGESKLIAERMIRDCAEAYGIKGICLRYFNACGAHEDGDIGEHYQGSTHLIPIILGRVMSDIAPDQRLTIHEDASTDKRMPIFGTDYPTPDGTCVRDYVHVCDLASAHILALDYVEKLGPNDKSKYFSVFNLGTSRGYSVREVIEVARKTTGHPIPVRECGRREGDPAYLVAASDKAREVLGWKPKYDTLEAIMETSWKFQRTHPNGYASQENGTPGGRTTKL
Procedure, shortened: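 Recombinant enzyme reacted with 100 μM UDP-Gal and 100 μM β-NAD+ (5 μg/mL enzyme, 1 mM Tris pH 7.6, 1% DMSO), with or without inhibitor (0.03-100 μM), at 37 °C for 30 min. Quenched with NaOH. UDP-Gal to UDP-Glc conversion followed by HPAEC, detection at 260 nm. IC50 from a four-parameter fit over three independent experiments.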

Trypanosoma brucei = test: Antitrypanosomal activity against Trypanosoma brucei after 3 days by alamar blue assay; assay type: functional, organism-based; conditions: 72 h
Procedure, shortened: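 Cultured T. brucei seeded at 1 × 10^4 cells/ml in 384-well format, incubated with or without inhibitor (100 μM to 30 nM) for three days; viable cells then counted by Alamar Blue read-out; EC50 derived from the dose series.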

MRC5 = test: Cytotoxicity against human MRC5 cells after 3 days by alamar blue assay; assay type: cell-based; conditions: MRC5, 72 h
Procedure, shortened: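 Cultured human MRC5 cells at 1 × 10^4 cells/ml in 384-well format, incubated with or without inhibitor over 100 μM to 30 nM for three days. Viable cell number then counted by Alamar blue.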

Compound	pIC50 [1]	pEC50 (Trypanosoma brucei)	pEC50 (MRC5)
COC1C(OC(=O)c2ccc(C)[nH]2)C(O)C(Oc2ccc3c(O)c(NC(=O)c4ccc(O)c(CC=C(C)C)c4)c(=O)oc3c2Cl)OC1(C)C (centres undefined)	5.30	5.36	< 4.30
O=C(O)c1ccccc1-c1ccccc1C(=O)Nc1ccc2c(c1)Cc1cc(NC(=O)c3ccccc3-c3ccccc3C(=O)O)ccc1-2	6.05	< 4.30	< 4.30
O=C(O)c1ccccc1-c1ccccc1C(=O)Nc1ccc2c(c1)C(O)c1ccccc1-2 (centres undefined)	5.17	< 4.30	< 4.30
O=C(O)c1cc(Cl)ccc1-c1ccc(Cl)cc1C(=O)NC1=CC2=C(CC1)c1c(Cl)cc(Cl)cc1C2	5.74	< 4.30	4.45
O=C(O)c1ccccc1-c1ccccc1C(=O)Nc1ccc2c(c1)nc(O)c1ccccc12	5.44	< 4.30	< 4.30
CCn1c2ccccc2c2cc(NC(=O)c3ccccc3-c3ccccc3C(=O)O)ccc21	5.25	< 4.30	< 4.30
O=C(O)c1ccccc1-c1ccccc1C(=O)Nc1ccc2c(c1)Cc1ccccc1-2	5.34	< 4.30	< 4.30
O=C(O)c1ccccc1-c1ccccc1C(=O)Nc1ccc2c(c1)C(=O)c1ccccc1-2	5.55	< 4.30	< 4.30
O=C(O)c1ccccc1-c1ccccc1C(=O)Nc1ccc2c(c1)oc(=O)c1ccccc12	5.49	–	< 4.30
O=C(O)c1ccccc1-c1ccccc1C(=O)Nc1ccc2c(c1)-c1ccccc1C2	5.38	< 4.30	< 4.30
O=C(O)c1ccccc1-c1ccccc1C(=O)Nc1cccc2c1-c1ccccc1C2	5.10	< 4.30	< 4.30
O=C(O)c1ccccc1-c1ccccc1C(=O)Nc1ccc2c(c1)Cc1cc(F)ccc1-2	5.42	< 4.30	< 4.30
O=C(O)c1ccccc1-c1ccccc1C(=O)Nc1cc2c3ccccc3ccc2c2ccccc12	5.59	–	< 4.30
O=C(O)c1cc(Cl)ccc1-c1ccc(Cl)cc1C(=O)Nc1ccc2c(c1)Cc1ccccc1-2	5.48	–	< 4.30
